Four proteins from ChEMBL document CHEMBL1629614, “Inhibition of methionyl-tRNA synthetase by REP8839 and effects of resistance mutations on enzyme activity” (Antimicrob Agents Chemother, 2009) can be followed below.

Compound in data set [1]: C=C(F)c1sc(CNCCCNc2cc(=O)c3ccccc3[nH]2)c(C)c1Br
As to the kind of experiment: Activity of Staphylococcus aureus MetRS G223C mutant by ATP:PPi exchange assay in presence of methionine. Put shortly:
(§1)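 Purified S. aureus MetRS (wild type or mutant; E. coli-expressed, ammonium sulfate cut, anion exchange) at 30 nM. ATP:PPi exchange at 30°C in 100 mM Tris-HCl pH 8.0, 5–10 mM Mg acetate, 80 mM KCl, 2.5 mM DTT, [32P]PPi plus cold PPi equal to ATP. Quenched with EDTA over 1–10 min, PEI-cellulose TLC, phosphorimager. Initial velocities versus varied ATP or methionine fit to Michaelis-Menten.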

Compound in data set [2]: C=C(F)c1sc(CNCCCNc2cc(=O)c3ccccc3[nH]2)c(C)c1Br
As to the kind of experiment: Ratio of Kcat to Km for Staphylococcus aureus MetRS G223C mutant in presence of ATP. Put shortly:
(§2)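 Purified recombinant S. aureus MetRS (30 nM) was assayed by ATP:PPi exchange at 30°C in Tris pH 8.0 with Mg acetate, KCl and DTT. [32P]PPi was matched to ATP, and ATP or methionine was varied. Time points from 1 to 10 min were quenched with EDTA, separated by PEI-cellulose TLC and read by phosphorimager. Initial rates were fitted to Michaelis-Menten.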

Compound in data set [3]: C=C(F)c1sc(CNCCCNc2cc(=O)c3ccccc3[nH]2)c(C)c1Br
As to the kind of experiment: Activity of streptococcus aureus MetRS G223C mutant by scintillation proximity assay in presence of tRNA. To be noted: Staphylococcus aureus. In general terms: SPA uses beads or plates that emit light when radiolabelled molecules are held near them.

Compound in data set [4]: C=C(F)c1sc(CNCCCNc2cc(=O)c3ccccc3[nH]2)c(C)c1Br
As to the kind of experiment: Ratio of Kcat to Km for Staphylococcus aureus MetRS G223C mutant in presence of tRNA. Put shortly: (§3)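 Purified recombinant S. aureus MetRS was assayed by tRNA aminoacylation at 30°C for 1 to 7.5 min to obtain initial rates. Buffer was Tris pH 8.0 with Mg acetate, 2.5 mM ATP, KCl, DTT, BSA, [3H]methionine and crude E. coli tRNA. Reactions were EDTA-stopped, and charged tRNA was read by scintillation proximity with polylysine beads at pH 2.0.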

Compound in data set [5]: C=C(F)c1sc(CNCCCNc2cc(=O)c3ccccc3[nH]2)c(C)c1Br
As to the kind of experiment: Ratio of Kcat to Km for Staphylococcus aureus MetRS G223C mutant in presence of methionine. Put shortly: as §2

Compound in data set [6]: C=C(F)c1sc(CNCCCNc2cc(=O)c3ccccc3[nH]2)c(C)c1Br
As to the kind of experiment: Activity of Staphylococcus aureus MetRS G223C mutant by ATP:PPi exchange assay in presence of ATP. Put shortly:
as §1

Compound in data set [7]: C=C(F)c1sc(CNCCCNc2cc(=O)c3ccccc3[nH]2)c(C)c1Br
As to the kind of experiment: Ratio of Kcat to Km for Staphylococcus aureus MetRS I57N V242F mutant in presence of methionine. The essentials:
as §2

Compound in data set [8]: C=C(F)c1sc(CNCCCNc2cc(=O)c3ccccc3[nH]2)c(C)c1Br
As to the kind of experiment: Ratio of Kcat to Km for Staphylococcus aureus MetRS I57N V242F mutant in presence of ATP. The essentials:
as §2

Compound in data set [9]: C=C(F)c1sc(CNCCCNc2cc(=O)c3ccccc3[nH]2)c(C)c1Br
As to the kind of experiment: Ratio of Kcat to Km for Staphylococcus aureus MetRS I57N V242F mutant in presence of tRNA. Put shortly: as §3

Compound in data set [10]: C=C(F)c1sc(CNCCCNc2cc(=O)c3ccccc3[nH]2)c(C)c1Br
As to the kind of experiment: Activity of Staphylococcus aureus MetRS I57N, V242F mutant by ATP:PPi exchange assay in presence of methionine. Put shortly: as §1

Compound in data set [11]: C=C(F)c1sc(CNCCCNc2cc(=O)c3ccccc3[nH]2)c(C)c1Br
As to the kind of experiment: Activity of Staphylococcus aureus MetRS I57N, V242F mutant by ATP:PPi exchange assay in presence of ATP. The essentials: as §1

Compound in data set [12]: C=C(F)c1sc(CNCCCNc2cc(=O)c3ccccc3[nH]2)c(C)c1Br
As to the kind of experiment: Activity of streptococcus aureus MetRS I57N, V242F mutant by scintillation proximity assay in presence of tRNA. To be noted: Staphylococcus aureus.

Compound in data set [13]: C=C(F)c1sc(CNCCCNc2cc(=O)c3ccccc3[nH]2)c(C)c1Br
As to the kind of experiment: Activity of streptococcus aureus MetRS I57N, G54S mutant by scintillation proximity assay in presence of tRNA. To be noted: Staphylococcus aureus.

Compound in data set [14]: C=C(F)c1sc(CNCCCNc2cc(=O)c3ccccc3[nH]2)c(C)c1Br
As to the kind of experiment: Activity of Staphylococcus aureus MetRS I57N, G54S mutant by ATP:PPi exchange assay in presence of ATP. The essentials: as §1

Compound in data set [15]: C=C(F)c1sc(CNCCCNc2cc(=O)c3ccccc3[nH]2)c(C)c1Br
As to the kind of experiment: Ratio of Kcat to Km for Staphylococcus aureus MetRS I57N G54S mutant in presence of tRNA. Put shortly:
as §3

Compound in data set [16]: C=C(F)c1sc(CNCCCNc2cc(=O)c3ccccc3[nH]2)c(C)c1Br
As to the kind of experiment: Ratio of Kcat to Km for Staphylococcus aureus MetRS I57N G54S mutant in presence of ATP. Put shortly: as §2

Compound in data set [17]: C=C(F)c1sc(CNCCCNc2cc(=O)c3ccccc3[nH]2)c(C)c1Br
As to the kind of experiment: Activity of Staphylococcus aureus MetRS I57N, G54S mutant by ATP:PPi exchange assay in presence of methionine. The essentials:
as §1

Compound in data set [18]: C=C(F)c1sc(CNCCCNc2cc(=O)c3ccccc3[nH]2)c(C)c1Br
As to the kind of experiment: Ratio of Kcat to Km for Staphylococcus aureus MetRS I57N G54S mutant in presence of methionine. Put shortly:
as §2

Compound in data set [19]: C=C(F)c1sc(CNCCCNc2cc(=O)c3ccccc3[nH]2)c(C)c1Br
As to the kind of experiment: Activity of Staphylococcus aureus MetRS V108M mutant by ATP:PPi exchange assay in presence of methionine. Put shortly: as §1

Compound in data set [20]: C=C(F)c1sc(CNCCCNc2cc(=O)c3ccccc3[nH]2)c(C)c1Br
As to the kind of experiment: Ratio of Kcat to Km for Staphylococcus aureus MetRS V108M mutant in presence of methionine. The essentials: as §2

Compound in data set [21]: C=C(F)c1sc(CNCCCNc2cc(=O)c3ccccc3[nH]2)c(C)c1Br
As to the kind of experiment: Activity of streptococcus aureus MetRS V108M mutant by scintillation proximity assay in presence of tRNA. To be noted: Staphylococcus aureus.

Compound in data set [22]: C=C(F)c1sc(CNCCCNc2cc(=O)c3ccccc3[nH]2)c(C)c1Br
As to the kind of experiment: Activity of Staphylococcus aureus MetRS V108M mutant by ATP:PPi exchange assay in presence of ATP. The essentials:
as §1

Compound in data set [23]: C=C(F)c1sc(CNCCCNc2cc(=O)c3ccccc3[nH]2)c(C)c1Br
As to the kind of experiment: Ratio of Kcat to Km for Staphylococcus aureus MetRS V108M mutant in presence of tRNA. The essentials: as §3

Compound in data set [24]: C=C(F)c1sc(CNCCCNc2cc(=O)c3ccccc3[nH]2)c(C)c1Br
As to the kind of experiment: Ratio of Kcat to Km for Staphylococcus aureus MetRS V108M mutant in presence of ATP. Put shortly: as §2

Positions count from the first letter of the chain named. Numbers in names are those of the source.

B1: Methionine--tRNA ligase (Staphylococcus aureus subsp. aureus MW2), Q8NY00 G223C (protein)
chain: MAKETFYITTPIYYPSGNLHIGHAYSTVAGDVIARYKRMQGYDVRYLTGTDEHGQKIQEKAQKAGKTEIEYLDEMIAGIKQLWAKLEISNDDFIRTTEERHKHVVEQVFERLLKQGDIYLGEYEGWYSVPDETYYTESQLVDPQYENGKIIGGKSPDSGHEVELVKEESYFFNISKYTDRLLEFYDQNPDFIQPPSRKNEMINNFIKPGLADLAVSRTSFNWCVHVPSNPKHVVYVWIDALVNYISALGYLSDDESLFNKYWPADIHLMAKEIVRFHSIIWPILLMALDLPLPKKVFAHGWILMKDGKMSKSKGNVVDPNILIDRYGLDATRYYLMRELPFGSDGVFTPEAFVERTNFDLANDLGNLVNRTISMVNKYFDGELPAYQGPLHELDEEMEAMALETVKSYTESMESLQFSVALSTVWKFISRTNKYIDETTPWVLAKDDSQKDMLGNVMAHLVENIRYAAVLLRPFLTHAPKEIFEQLNINNPQFMEFSSLEQYGVLTESIMVTGQPKPIFPRLDSEAEIAYIKESMQPPATEEEKEEIPSKPQIDIKDFDKVEIKAATIINAEHVKKSDKLLKIQVDLDSEQRQIVSGIAKFYTPDDIIGKKVAVVTNLKPAKLMGQKSEGMILSAEKDGVLTLVSLPSAIPNGAVIK
Usually Km stands for the substrate concentration at which the rate is half of its maximum. Usually kcat stands for the number of substrate molecules converted per active site and unit of time at saturation. Broadly, the kcat/Km is the second-order rate constant that governs catalysis at low substrate concentration. B1: the values for the Km in data set [1], in data set [3] and in [6] were 680 µM, 2.5 µM and 750 µM, respectively. Moreover, the figures for the kcat in data set [1] and in data set [3] were 10 s⁻¹ and 0.037 s⁻¹, respectively. The kcat/Km in data set [2] was found to be 13000 M⁻¹ s⁻¹; in data set [4] it was 15000 M⁻¹ s⁻¹; in data set [5] it was 10000 M⁻¹ s⁻¹.

B2: Methionine--tRNA ligase (Staphylococcus aureus subsp. aureus MW2), Q8NY00 I57N,V242F (protein)
chain: B1 chain with I57N, C223G, V242F
For the protein B2, the kcat/Km in data set [7] was 700000 M⁻¹ s⁻¹; in data set [8], 17000 M⁻¹ s⁻¹; in data set [9], 12000 M⁻¹ s⁻¹. Further, the results for the Michaelis constant (Km) in [10], in [11] and in data set [12] were 20 µM, 810 µM and 10 µM, respectively. The kcat worked out at 14 s⁻¹ in data set [10] and 0.124 s⁻¹ in [12].

B3: Methionine--tRNA ligase (Staphylococcus aureus subsp. aureus MW2), Q8NY00 I57N,G54S (protein)
chain: B1 chain with G54S, I57N, C223G
On to B3, for which the Km in data set [13] amounted to 0.41 µM; in data set [14], 765 µM; in data set [17], 360 µM. The kcat came to 0.002 s⁻¹ in [13] and 6 s⁻¹ in data set [17]. The kcat/Km in [15] is 5000 M⁻¹ s⁻¹; in data set [16], 8000 M⁻¹ s⁻¹; in data set [18], 20000 M⁻¹ s⁻¹.

B4: Methionine--tRNA ligase (Staphylococcus aureus subsp. aureus MW2), Q8NY00 V108M (protein)
chain: B1 chain with V108M, C223G
Consider B4, for which the results for the Km in [19], in data set [21] and in data set [22] were 140 µM, 3.2 µM and 650 µM, respectively. Further, the turnover number (kcat) is 15 s⁻¹ in data set [19] and 0.74 s⁻¹ in data set [21]. The kcat/Km was found to be 110000 M⁻¹ s⁻¹ in data set [20], 230000 M⁻¹ s⁻¹ in data set [23] and 23000 M⁻¹ s⁻¹ in data set [24].
